# Screening data (PubChem)
# Compounds with a hit are over-represented: about 0.68% of the library has one in this group of screens.
# TNAP inh no acc = blocks human TNAP activity with no phosphate acceptor present | purified TNAP, CDP-star luminescence, 30 min | AID 1012 | 200,000 tested, 0.26% active | P05186 | inhibition, % at 20 µM;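 active = tissue-nonspecific alkaline phosphatase inhibition above about 50% at 20 µM in the single-dose screen, limit read from the data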;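 also: 0% = DMSO negative control and 100% = EDTA positive control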
# TNAP act hi DEA = activators of human TNAP at high phosphate acceptor concentration | P05186 | purified TNAP, CDP-star luminescence, 1 M DEA, 30 min; hits give high values; 0 = EDTA background, 1 = DMSO-only activity | activation factor at 20 µM | 200,000 tested, under 10 active;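 active = activation factor at least 2 at 20 µM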
#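 Dosing: 20 µM single point. System: human TNAP. Amount: TNAP 1/800 final. Incubation: 30 min, room temperature. Read-out: TNAP activation factor scaled between EDTA and DMSO control wells. Signal: luminescence from CDP-star hydrolysis. Medium: 1 M DEA, pH 9.8, Mg2+, Zn2+. Control set: EDTA negative control, DMSO positive control.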
# Furin inh = inhibitors of human furin; inhibition, % at 20 µM or 30 µM; 220,000 tested, 0.061% active; purified furin, fluorogenic substrate cleavage; AID 463115; in the data active = inhibition above about 25%
# Target sequence (P09958 108-714 limits assumed): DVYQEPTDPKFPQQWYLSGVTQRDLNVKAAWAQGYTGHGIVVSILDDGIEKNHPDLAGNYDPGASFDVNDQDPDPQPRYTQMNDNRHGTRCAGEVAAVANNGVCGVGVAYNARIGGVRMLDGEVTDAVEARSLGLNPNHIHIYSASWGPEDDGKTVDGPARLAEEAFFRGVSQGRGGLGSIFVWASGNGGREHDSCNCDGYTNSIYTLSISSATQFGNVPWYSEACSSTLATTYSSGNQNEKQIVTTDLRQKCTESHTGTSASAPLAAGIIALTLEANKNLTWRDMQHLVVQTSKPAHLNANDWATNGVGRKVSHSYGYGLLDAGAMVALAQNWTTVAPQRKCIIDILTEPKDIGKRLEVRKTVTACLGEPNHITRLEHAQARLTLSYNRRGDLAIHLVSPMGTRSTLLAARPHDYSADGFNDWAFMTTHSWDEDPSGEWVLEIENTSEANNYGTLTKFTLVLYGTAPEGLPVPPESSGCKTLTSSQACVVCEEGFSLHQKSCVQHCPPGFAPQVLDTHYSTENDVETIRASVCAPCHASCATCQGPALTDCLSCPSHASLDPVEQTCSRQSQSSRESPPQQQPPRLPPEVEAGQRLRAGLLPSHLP
# HMGR II inh = blocks class II HMG-CoA reductase of Enterococcus faecalis | AID 1066 | purified E. faecalis HMGR, NADPH absorbance 340 nm kinetic | inhibition, % at 10 µM | 190,000 tested, 0.41% active;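 active = inhibition above a set limit, the median over all tested compounds plus 3 SD, cut at about 9.5% in these data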;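 also: enzyme runs in reverse so mevalonate oxidation gives rising NADPH absorbance; 0% = complete reaction with DMSO and 100% = background rate lacking mevalonate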
# Pf gametocyte = kills late stage P. falciparum gametocytes; 150,000 tested, 0.065% active; inhibition, % at 10.9 µM; P. falciparum stage V gametocytes, ATP luminescence, 24 h;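 active = inhibition above the mean plus 3 SD of compounds within the control limits, set per campaign, cut at about 38% in these data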;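 also: 0% = DMSO wells and 100% = medium only without gametocytes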
# TNAP inh hiacc = inhibitors of human TNAP at high phosphate acceptor concentration. P05186. purified TNAP, CDP-star luminescence, 1 M DEA. inhibition, % at 20 µM. 200,000 tested, 0.03% active. AID 1135;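 active = over 50% inhibition of tissue-nonspecific alkaline phosphatase at 20 µM in the single-dose screen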;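 also: plate controls were DMSO wells for no effect and EDTA-quenched wells as full inhibition for full effect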
# Numbers without * were called inactive; / = no result given.
SMILES,TNAP inh no acc,TNAP act hi DEA,Furin inh,HMGR II inh,Pf gametocyte,TNAP inh hiacc
Cn1nc(C(F)(F)F)c(-c2cccc(C(F)(F)F)c2)c1NC(=O)Nc1ccc(F)cc1,/,/,-5.3,/,-6.8,/
COCCNC(=O)c1n[nH]c2ccccc12,6.5,1,-26.7,-11.9,1.5,-2.8
O=C(CSc1nc(-c2ccccc2)nc2c1Cc1ccccc1O2)Nc1ccc(C(=O)O)cc1,-18.6,1,-30.1,15.5*,-3.0,-2.6
CCOc1ccc(C2=Nn3c(nnc3-c3ccccc3OC)SC2)cc1,-1.5,1,-18.4,-3.3,-2.3,-4.0
Cc1nnc(SCC(=O)N2CCN(S(=O)(=O)c3ccc(Cl)cc3)CC2)n(N)c1=O,-12.0,1,-7.7,-1.6,/,-4.9
Cc1[nH][nH]c(=O)c1C(c1ccc(-c2ccc(Cl)cc2Cl)o1)c1c(C)[nH][nH]c1=O,-21.6,1,-14.0,10.5*,/,3.6
CC1(C)CC(=O)C(C=Nc2cccnc2)=C(O)C1,-7.8,1,40.9*,1.6,/,-3.3
Cc1nnc(SCC(=O)N2CCCC2)n(N)c1=O,-8.5,1,-26.3,10.5*,-10.3,1.3
CCOC(=O)c1ccc(N/N=C/c2cc(Br)cc([N+](=O)[O-])c2O)cc1,47.5,0.4,-6.9,0.4,-78.8,56.3*
COc1ccc(-c2c(-c3ccc(O)cc3O)n[nH]c2C)cc1OC,-48.2,1,-11.0,-6.0,/,-3.1
Cc1nnc(SC/C=C/c2ccccc2)n(N)c1=O,-8.1,1.1,-24.2,9.8*,-14.7,-5.6
O=C(N/N=C/c1ccc(O)c(O)c1)c1cccc(S(=O)(=O)N2CCCCC2)c1,78.2*,0.8,-5.1,-9.3,-45.5,18.5
CCCn1c(SCC(=O)N2CCCc3ccccc32)nc2c1c(=O)n(C)c(=O)n2C,-11.2,1,-25.8,/,-8.3,-4.5
COc1ccc(S(=O)(=O)N(NC2=NS(=O)(=O)c3ccccc32)C(=O)C(C)C)cc1,-7.9,1,-40.2,10.6*,-5.2,-4.0
COc1ccc(-c2nc(SCC(=O)Nc3cc(C)on3)n[nH]2)cc1,70.4*,1,-12.6,-1.8,/,2.5
C=CCn1c(SCC(=O)N2CCOCC2)nc(O)c(Cc2ccccc2)c1=O,-8.3,1,-16.0,1.5,/,-4.9
COc1ccc(N=C2SC(C(N)=O)CC(=O)N2Cc2ccc3c(c2)OCO3)cc1 (centres undefined),/,/,-26.8,/,1.3,/
COC(=O)c1ccccc1NC(=O)CSc1nnc(CNS(=O)(=O)c2ccc(C)cc2)n1C,-3.3,1,-20.8,13.7*,31.4,-1.0
CS(=O)(=O)Nc1ccc(C(=O)Nc2ccc3ccccc3c2)cc1,/,/,/,/,-5.0,/
CCOC(=O)C(CC)Sc1nc2c(c(=O)[nH]c(=O)n2C)n1C/C=C(/C)Cl (centres undefined),-7.3,1,27.9*,-1.6,13.7,0.9
CN(c1ccccc1)S(=O)(=O)c1cccc(NC(=O)COC(=O)C2CCCCC2)c1,/,/,-11.9,/,-0.9,/
COc1ccc(OC)c(NC(=S)N2CCC(C(O)(c3ccccc3)c3ccccc3)CC2)c1,-4.6,1,1.8,-0.2,57.0*,3.8
CCN(Cc1nc2ccccc2c(=O)[nH]1)Cc1nc2cc(OC)c(OC)cc2c(=O)[nH]1,-22.0,1,-27.0,-7.2,0.6,-4.6
Cc1ccc(NC(=S)/C(=C(\[O-])c2ccc(F)cc2)[n+]2ccccc2)cc1,-9.9,1,-24.5,-1.1,38.9*,-1.8
Cc1cc(=O)oc2cc(OCC(=O)N/N=C/c3cc([N+](=O)[O-])ccc3O)ccc12,88.8*,0.9,-16.3,-9.0,21.9,13.1
SMILES,TNAP inh no acc,TNAP act hi DEA,Furin inh,HMGR II inh,Pf gametocyte,TNAP inh hiacc
O=C(COc1cccc([N+](=O)[O-])c1)N/N=C/c1ccco1,-16.7,1.1,-14.8,9.6*,-17.2,-5.4
Cc1ccc(-c2cc(C(=O)N/N=C/c3ccco3)n[nH]2)s1,68.0*,0.9,-11.7,-3.1,-10.1,13.0
Fc1ccc(-c2[nH]ncc2-c2nnnn2-c2ccccc2)c(F)c1,84.3*,0.9,-1.7,1.4,/,5.7
CCO[C@@H]1OC(C(=O)Nc2ccccc2)=C[C@H](c2ccc(C(F)(F)F)cc2)[C@H]1CCCO,-10.8,1.1,-28.5,11.7*,/,-10.2
CCc1ccc(-c2cc(C(=O)N/N=C/c3ccco3)[nH]n2)cc1,50.8*,1,-15.5,-0.6,9.4,-1.0
COCC1CCCCN1Cc1cn(-c2ccccc2)nc1-c1ccc2c(c1)OCO2 (centres undefined),-9.4,1.1,-21.5,-5.4,23.0,-6.3
Brc1cccc(-c2n[nH]c(-c3ccccc3)n2)c1,57.0*,1,-19.3,-4.7,-0.5,-3.5
Cn1c(SCC(=O)N2CCCc3ccccc32)nnc1-c1c[nH]c2ccccc12,-12.7,1,-3.1,-4.0,/,0.2
